Measurements published in ChEMBL document CHEMBL4834403, “Design and Synthesis of Novel Epigenetic Inhibitors Targeting Histone Deacetylases, DNA Methyltransferase 1, and Lysine Methyltransferase G9a with In Vivo Efficacy in Multiple Myeloma” (J Med Chem, 2021).
The source made the active and inactive calls. The calls are words filed in the database; no cut-off is given here.

Key:
[1] = biological target: Histone deacetylase 1 (Homo sapiens, UniProt Q13547); experiment: Inhibition of full length human C-terminal His-tagged/C-terminal Flag-tagged HDAC1 using fluorogenic acetylated peptide as substrate incubated for 30 mins by fluorescence plate reader assay
[2] = biological target: Histone deacetylase 2 (Homo sapiens, UniProt Q92769)
[3] = biological target: Histone deacetylase 3/Nuclear receptor corepressor 2 (HDAC3/NCoR2) (Homo sapiens, UniProt O15379); experiment: Inhibition of full length human C-terminal His-tagged HDAC3/human N-terminal GST-agged NCOR2 using fluorogenic acetylated peptide as substrate incubated for 30 mins by fluorescence plate reader assay; type: protein-complex assay
[4] = biological target: T1, Protein deacetylase HDAC6 (Homo sapiens, UniProt Q9UBN7); experiment: Inhibition of full length human N-terminal GST-tagged HDAC6 using fluorogenic acetylated peptide as substrate incubated for 30 mins by fluorescence plate reader assay
T1 sequence (Q9UBN7 whole entry): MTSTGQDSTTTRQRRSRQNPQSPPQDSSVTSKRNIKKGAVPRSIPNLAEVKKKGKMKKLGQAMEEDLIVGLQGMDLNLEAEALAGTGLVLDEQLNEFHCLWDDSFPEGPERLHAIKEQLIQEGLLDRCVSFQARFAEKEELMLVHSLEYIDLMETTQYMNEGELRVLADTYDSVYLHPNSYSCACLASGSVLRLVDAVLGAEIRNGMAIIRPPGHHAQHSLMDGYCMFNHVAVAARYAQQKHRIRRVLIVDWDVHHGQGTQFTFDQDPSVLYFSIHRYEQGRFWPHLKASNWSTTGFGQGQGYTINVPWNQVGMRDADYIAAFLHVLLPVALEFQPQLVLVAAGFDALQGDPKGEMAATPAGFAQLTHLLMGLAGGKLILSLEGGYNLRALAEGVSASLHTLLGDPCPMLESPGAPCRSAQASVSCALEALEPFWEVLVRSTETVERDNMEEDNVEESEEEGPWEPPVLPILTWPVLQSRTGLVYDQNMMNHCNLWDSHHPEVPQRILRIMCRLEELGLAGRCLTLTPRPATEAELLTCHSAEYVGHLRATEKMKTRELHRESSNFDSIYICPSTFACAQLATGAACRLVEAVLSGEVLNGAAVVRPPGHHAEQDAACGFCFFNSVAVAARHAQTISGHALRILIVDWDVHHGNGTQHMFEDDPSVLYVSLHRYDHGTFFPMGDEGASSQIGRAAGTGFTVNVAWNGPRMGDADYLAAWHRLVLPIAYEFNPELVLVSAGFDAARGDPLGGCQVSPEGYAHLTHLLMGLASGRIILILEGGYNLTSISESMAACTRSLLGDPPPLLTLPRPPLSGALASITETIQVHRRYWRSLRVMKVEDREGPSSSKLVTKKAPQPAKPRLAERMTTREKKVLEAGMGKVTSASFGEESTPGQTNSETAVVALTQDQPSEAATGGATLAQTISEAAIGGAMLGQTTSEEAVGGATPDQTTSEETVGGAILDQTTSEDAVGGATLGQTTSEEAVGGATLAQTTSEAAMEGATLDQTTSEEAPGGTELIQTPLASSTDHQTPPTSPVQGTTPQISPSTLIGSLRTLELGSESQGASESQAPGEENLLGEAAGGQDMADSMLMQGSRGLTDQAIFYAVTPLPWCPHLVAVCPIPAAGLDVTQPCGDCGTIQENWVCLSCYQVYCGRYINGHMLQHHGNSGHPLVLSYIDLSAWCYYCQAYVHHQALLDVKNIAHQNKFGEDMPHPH

[5] = biological target: T2, Histone-lysine N-methyltransferase EHMT2 (Homo sapiens, UniProt Q96KQ7); experiment: Inhibition of human G9a enzyme using histone monomethyl-H3K9 peptide as substrate incubated for 1 hr in presence of SAM by TR-FRET assay
T2 sequence (Q96KQ7 whole entry): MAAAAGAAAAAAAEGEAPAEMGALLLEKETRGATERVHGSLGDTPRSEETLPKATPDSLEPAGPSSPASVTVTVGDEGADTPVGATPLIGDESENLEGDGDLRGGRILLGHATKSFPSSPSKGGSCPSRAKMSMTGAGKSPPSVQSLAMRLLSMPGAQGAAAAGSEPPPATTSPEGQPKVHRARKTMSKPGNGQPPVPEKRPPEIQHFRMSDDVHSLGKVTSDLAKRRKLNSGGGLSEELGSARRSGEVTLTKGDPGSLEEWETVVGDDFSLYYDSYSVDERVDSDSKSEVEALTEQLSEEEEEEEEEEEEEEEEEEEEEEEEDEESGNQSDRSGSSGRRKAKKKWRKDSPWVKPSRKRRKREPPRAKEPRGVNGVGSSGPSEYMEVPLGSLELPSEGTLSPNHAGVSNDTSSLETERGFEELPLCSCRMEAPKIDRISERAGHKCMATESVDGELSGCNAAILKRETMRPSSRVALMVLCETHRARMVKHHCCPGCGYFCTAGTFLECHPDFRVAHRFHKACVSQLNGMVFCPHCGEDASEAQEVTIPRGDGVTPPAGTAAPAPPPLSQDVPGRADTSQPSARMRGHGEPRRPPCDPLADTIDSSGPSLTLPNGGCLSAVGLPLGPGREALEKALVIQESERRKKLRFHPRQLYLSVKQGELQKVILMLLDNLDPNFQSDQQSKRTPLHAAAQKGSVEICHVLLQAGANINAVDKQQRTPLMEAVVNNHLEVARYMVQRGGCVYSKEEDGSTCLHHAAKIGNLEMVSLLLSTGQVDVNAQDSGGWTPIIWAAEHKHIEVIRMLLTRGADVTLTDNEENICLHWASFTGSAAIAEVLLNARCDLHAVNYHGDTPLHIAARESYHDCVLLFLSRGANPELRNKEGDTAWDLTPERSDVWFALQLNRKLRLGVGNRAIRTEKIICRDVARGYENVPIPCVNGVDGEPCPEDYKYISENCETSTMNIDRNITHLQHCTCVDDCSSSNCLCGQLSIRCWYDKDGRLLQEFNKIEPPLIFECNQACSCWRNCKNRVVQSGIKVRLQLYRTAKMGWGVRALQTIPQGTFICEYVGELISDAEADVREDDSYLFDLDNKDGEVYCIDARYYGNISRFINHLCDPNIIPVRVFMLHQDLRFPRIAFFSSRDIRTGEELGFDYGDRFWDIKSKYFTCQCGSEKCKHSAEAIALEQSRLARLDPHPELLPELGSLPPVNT

[6] = biological target: DNA (cytosine-5)-methyltransferase 1 (Homo sapiens, UniProt P26358); experiment: Inhibition of human DNMT1 enzyme using polydeoxy-inosine polydeoxy-cytosine DNA as substrate incubated for 15 mins in presence of SAM by TR-FRET assay
[7] = system: MM1.S; experiment: Antiproliferative activity against human MM1.S cells assessed as inhibition of cell proliferation measured up to 72 hrs by CellTiter96 Aqueous one reagent based assay; type: functional
[8] = system: THLE-2; experiment: Cytotoxicity against human THLE-2 cells assessed as decrease in cell viability measured after 72 hrs by Vialight-plus cell proliferation assay; type: cell-based; details: thle-2, 72 h
Method in brief: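 Human THLE-2 cells exposed to compound for 72 h. Cytotoxicity reported as LC50 and pLC50, averaged from at least two independent experiments on different days.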

[9] = Permeability of the compound in PBS/EtOH buffer (70:30) incubated for 18 hrs by UV plate reader based PAMPA assay; type: ADME; details: read-out: permeability
[10] = biological target: T3, Histone-lysine N-methyltransferase EHMT2 (Homo sapiens) (UniProt Q96KQ7); experiment: Inhibition of G9A in human MM1.S cells assessed as decrease in H3K9Me2 levels up to 50 uM after 48 hrs by Western blot analysis; type: cell-based; details: dose microM <=50, time 48.0 hrs
T3 sequence (whole entry): T2 sequence (Q96KQ7 whole entry)
Method in brief: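 MM1.S cells exposed 48 h across a concentration range. Global H3K9Ac and H3K9me2 read by Western blot; run in duplicate.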

[11] = time hrs <=72, read-out: pGI50 (converted)

Histone deacetylase 3/Nuclear receptor corepressor 2 (HDAC3/NCoR2), sequence (O15379 whole entry): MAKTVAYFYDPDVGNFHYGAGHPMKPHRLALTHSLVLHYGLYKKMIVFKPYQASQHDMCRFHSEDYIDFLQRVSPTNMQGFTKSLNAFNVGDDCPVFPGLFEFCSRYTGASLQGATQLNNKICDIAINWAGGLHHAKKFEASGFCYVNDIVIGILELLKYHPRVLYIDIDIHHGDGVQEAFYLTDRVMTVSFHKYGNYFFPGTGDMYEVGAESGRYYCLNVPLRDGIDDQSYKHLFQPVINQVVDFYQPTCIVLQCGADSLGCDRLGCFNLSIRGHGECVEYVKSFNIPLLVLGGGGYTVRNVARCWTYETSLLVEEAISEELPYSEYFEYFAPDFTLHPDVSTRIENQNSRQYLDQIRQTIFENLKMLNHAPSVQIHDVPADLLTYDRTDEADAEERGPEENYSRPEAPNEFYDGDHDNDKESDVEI
Histone deacetylase 3/Nuclear receptor corepressor 2 (HDAC3/NCoR2), sequence (Q9Y618 whole entry, further chain): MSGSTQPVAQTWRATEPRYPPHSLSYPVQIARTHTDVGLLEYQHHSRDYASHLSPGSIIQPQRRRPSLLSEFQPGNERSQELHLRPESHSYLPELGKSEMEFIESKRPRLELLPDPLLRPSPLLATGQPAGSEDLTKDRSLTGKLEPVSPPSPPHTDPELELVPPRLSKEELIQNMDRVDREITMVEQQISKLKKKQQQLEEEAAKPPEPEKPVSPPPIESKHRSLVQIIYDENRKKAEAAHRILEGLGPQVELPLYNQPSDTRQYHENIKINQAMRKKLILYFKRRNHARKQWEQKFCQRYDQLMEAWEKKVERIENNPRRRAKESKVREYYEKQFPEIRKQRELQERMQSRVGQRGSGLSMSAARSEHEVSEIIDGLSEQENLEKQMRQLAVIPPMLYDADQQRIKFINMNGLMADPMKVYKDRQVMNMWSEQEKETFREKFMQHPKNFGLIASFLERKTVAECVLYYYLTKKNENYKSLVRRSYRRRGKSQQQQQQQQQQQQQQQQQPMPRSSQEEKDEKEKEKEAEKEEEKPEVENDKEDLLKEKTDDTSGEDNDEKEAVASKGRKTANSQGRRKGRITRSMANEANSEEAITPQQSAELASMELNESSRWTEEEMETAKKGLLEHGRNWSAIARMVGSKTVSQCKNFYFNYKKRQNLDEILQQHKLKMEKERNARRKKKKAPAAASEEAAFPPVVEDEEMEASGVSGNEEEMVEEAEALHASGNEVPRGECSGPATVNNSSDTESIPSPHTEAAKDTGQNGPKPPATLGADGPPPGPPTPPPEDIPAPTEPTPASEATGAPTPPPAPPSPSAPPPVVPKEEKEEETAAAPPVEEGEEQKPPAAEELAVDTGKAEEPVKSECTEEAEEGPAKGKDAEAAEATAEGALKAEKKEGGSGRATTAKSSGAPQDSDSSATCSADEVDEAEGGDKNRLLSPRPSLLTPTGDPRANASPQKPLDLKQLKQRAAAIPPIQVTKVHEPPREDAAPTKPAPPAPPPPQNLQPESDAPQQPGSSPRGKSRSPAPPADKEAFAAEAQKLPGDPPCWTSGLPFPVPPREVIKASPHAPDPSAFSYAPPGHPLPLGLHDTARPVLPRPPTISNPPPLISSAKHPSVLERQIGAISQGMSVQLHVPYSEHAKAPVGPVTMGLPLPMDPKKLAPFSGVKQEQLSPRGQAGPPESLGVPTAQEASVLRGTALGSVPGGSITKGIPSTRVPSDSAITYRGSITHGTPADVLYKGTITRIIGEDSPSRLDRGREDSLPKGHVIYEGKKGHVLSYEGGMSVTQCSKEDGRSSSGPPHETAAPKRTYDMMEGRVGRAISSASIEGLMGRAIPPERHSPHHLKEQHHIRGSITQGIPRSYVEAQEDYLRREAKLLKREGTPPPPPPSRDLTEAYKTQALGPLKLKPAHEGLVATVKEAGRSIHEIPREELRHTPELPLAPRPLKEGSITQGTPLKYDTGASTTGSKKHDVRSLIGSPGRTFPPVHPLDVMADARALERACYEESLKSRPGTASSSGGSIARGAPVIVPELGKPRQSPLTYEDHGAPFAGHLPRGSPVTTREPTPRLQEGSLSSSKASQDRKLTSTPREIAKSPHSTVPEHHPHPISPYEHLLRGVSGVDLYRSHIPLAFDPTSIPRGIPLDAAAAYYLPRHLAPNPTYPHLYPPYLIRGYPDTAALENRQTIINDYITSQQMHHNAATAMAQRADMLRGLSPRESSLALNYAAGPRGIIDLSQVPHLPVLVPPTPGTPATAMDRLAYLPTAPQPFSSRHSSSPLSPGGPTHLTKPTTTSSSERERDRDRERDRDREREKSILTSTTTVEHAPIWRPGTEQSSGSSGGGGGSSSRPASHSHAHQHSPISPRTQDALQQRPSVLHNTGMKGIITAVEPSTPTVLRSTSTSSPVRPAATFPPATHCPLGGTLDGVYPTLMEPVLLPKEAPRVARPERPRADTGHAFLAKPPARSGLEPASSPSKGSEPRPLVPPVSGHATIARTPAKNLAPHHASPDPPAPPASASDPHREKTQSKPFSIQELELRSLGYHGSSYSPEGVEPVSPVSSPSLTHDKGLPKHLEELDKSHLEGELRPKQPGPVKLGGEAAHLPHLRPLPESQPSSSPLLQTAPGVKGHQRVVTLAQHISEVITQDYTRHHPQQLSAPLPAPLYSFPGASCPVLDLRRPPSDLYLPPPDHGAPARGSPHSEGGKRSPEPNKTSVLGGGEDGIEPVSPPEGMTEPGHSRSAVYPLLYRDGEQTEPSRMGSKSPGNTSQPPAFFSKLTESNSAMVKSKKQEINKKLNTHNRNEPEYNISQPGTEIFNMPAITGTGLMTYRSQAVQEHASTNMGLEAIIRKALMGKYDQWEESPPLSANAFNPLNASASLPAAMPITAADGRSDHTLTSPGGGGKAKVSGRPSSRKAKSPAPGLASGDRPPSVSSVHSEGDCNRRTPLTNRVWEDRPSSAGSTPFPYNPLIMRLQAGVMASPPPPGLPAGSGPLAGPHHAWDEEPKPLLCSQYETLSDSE
DNA (cytosine-5)-methyltransferase 1, sequence (P26358 whole entry): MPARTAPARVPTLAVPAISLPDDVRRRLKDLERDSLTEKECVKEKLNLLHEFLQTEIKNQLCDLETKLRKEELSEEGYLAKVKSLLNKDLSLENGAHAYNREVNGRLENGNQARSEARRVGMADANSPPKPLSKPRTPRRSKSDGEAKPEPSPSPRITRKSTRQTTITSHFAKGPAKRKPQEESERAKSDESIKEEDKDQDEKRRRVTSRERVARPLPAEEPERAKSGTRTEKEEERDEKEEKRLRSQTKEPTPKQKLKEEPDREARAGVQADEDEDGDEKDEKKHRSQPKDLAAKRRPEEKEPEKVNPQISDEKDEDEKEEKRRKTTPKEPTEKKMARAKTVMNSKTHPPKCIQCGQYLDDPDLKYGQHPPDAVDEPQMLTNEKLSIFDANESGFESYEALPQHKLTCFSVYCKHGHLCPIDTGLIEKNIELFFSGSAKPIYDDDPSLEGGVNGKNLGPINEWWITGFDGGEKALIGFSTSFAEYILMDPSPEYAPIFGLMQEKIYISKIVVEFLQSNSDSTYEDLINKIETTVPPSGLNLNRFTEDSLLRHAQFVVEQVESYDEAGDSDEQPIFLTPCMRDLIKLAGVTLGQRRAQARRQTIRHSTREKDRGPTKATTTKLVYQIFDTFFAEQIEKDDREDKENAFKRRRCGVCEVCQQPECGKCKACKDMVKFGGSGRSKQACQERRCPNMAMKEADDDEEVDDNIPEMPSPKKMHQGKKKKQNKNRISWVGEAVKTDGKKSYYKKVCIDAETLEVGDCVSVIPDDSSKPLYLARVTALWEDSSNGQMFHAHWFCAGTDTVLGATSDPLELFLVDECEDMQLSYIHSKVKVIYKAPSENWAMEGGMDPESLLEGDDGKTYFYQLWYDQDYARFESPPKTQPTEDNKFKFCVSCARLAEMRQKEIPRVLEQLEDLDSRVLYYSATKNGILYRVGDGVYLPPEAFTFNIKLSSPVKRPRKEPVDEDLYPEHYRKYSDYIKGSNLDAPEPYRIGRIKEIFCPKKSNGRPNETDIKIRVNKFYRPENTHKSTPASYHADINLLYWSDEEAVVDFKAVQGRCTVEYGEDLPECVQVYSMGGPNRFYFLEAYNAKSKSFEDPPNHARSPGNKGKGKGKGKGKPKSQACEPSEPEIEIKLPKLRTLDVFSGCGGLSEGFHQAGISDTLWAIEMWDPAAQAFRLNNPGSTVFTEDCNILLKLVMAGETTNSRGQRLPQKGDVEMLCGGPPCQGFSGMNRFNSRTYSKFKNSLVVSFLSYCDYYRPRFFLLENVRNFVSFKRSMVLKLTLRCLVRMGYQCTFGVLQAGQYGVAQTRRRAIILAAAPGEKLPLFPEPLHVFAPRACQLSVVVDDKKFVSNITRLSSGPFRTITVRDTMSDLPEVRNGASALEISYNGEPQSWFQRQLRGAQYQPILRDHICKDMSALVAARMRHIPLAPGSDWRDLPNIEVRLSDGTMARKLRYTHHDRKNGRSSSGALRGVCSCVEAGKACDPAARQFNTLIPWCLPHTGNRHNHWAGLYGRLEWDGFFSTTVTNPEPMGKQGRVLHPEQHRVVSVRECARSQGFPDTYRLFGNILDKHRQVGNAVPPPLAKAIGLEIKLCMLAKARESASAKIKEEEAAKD
Histone deacetylase 2, sequence (Q92769 whole entry): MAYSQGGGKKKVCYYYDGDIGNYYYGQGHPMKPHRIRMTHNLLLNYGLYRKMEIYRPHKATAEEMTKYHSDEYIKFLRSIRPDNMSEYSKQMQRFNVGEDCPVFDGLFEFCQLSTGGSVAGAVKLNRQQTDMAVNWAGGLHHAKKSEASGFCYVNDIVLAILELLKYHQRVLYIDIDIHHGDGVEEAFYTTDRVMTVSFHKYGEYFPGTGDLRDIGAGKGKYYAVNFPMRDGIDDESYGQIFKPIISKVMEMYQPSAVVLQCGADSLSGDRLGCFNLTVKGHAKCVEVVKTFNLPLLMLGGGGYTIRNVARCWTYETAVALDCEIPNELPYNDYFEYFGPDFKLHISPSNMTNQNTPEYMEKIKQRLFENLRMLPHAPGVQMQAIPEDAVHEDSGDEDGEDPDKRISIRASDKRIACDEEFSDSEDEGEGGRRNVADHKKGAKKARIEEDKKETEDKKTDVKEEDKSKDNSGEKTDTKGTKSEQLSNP

| Structure (SMILES) | IC50 [1] [µM] | IC50 [2] [µM] | IC50 [3] [µM] | IC50 [4] [µM] | IC50 [5] [µM] | IC50 [6] [µM] | GI50 ([7]; time hrs <=72, read-out: GI50) [µM] | GI50 [7, 11] [µM] | LC50 [8] [µM] | pLC50 [8] | Papp at 18 h [9] [nm/s] | inhibition [10] |
| --- | --- | --- | --- | --- | --- | --- | --- | --- | --- | --- | --- | --- |
| COc1cc2nc(-c3ccc(C)o3)cc(NCC3C4CCC3CN(c3ncc(C(=O)NO)cn3)C4)c2cc1OC (centres undefined) | 0.022 | 0.125 | 0.033 | 0.239 | > 10 | 1.68 | 0.459 | 0.457 | 1.35 | 5.87 | 9.59 |  |
| COc1cc2nc(-c3ccc(C)o3)cc(NC3CCN(c4ncc(C(=O)NO)cn4)CC3)c2cc1OC | 0.063 | 0.409 | 0.073 | 0.343 | > 10 | 7.14 | 1.02 | 1.02 | 3.09 | 5.51 | 5.96 |  |
| COc1cc2c(NCc3ccc(C(=O)NO)cc3)cc(-c3ccc(C)o3)nc2cc1OCCCN1CCCC1 | 0.009 | 0.06 | 0.021 | 0.011 | 0.471 | 0.795 | 4.5 | 4.47 | 11.3 | 4.95 | 1 |  |
| COc1cc2c(NCC3CCN(C)CC3)cc(-c3ccc(C)o3)nc2cc1OCCCN1CCCC1 | > 10 | > 10 | > 10 | > 10 |  |  | 3.84 | 3.8 | 1.3 | 5.89 |  |  |
| COc1cc2nc(-c3ccc(C)o3)nc(NCC3CCN(c4ncc(C(=O)NO)cn4)CC3)c2cc1OC | 0.007 | 0.038 | 0.021 | 0.506 | > 10 | > 10 |  |  |  |  |  |  |
| COc1cc2c(NC3CCN(C)CC3)cc(-c3ccc(C)o3)nc2cc1OCCCN1CCCC1 | > 10 | > 10 | > 10 | > 10 |  |  | 1.04 | 1.07 | 1.78 | 5.75 |  |  |
| COc1cc2c(NCc3ccc(-c4ccc(C(=O)NO)cc4)cc3)cc(-c3ccc(C)o3)nc2cc1OCCCN1CCCC1 | 0.045 |  |  | 0.127 | 2.24 | 2.57 | 1.81 | 1.82 | 13.5 | 4.87 | 1.1 |  |
| COc1cc2nc(-c3ccc(C)o3)cc(NCc3ccc(C(=O)NO)cc3)c2cc1OC | 0.014 | 0.091 | 0.044 | 0.022 | > 10 | 5.4 | 0.52 | 0.525 | 2.33 | 5.63 | 5.34 |  |
| COc1cc2c(cc1OCCCN1CCCC1)N=C(N)C21CCC1 |  |  |  |  |  |  |  |  |  |  |  | Active |
| COc1cc2c(NC3CCN(c4ncc(C(=O)NO)cn4)CC3)cc(C)nc2cc1OCCCN1CCCC1 | 0.017 |  |  | 0.118 | 0.034 | 2.04 | > 10 | > 10 | 33.25 | 4.48 | 0.75 |  |
| COc1cc2nc(-c3ccc(C)o3)cc(NCC3CCN(C4CC(C(=O)NO)C4)CC3)c2cc1OC (centres undefined) | 0.453 |  |  | 3.18 | > 10 | 0.54 | 1.99 | 2 | 10.41 | 4.98 | 0.68 |  |
| COc1cc2nc(C3CCCCC3)cc(NCC3CCN(c4ncc(C(=O)NO)cn4)CC3)c2cc1OC | 0.002 |  |  | 0.111 | > 10 | > 10 | 0.195 | 0.195 | 2.298 | 5.64 | 2.1 |  |
| COc1cc2c(NCC3CCC(C(=O)NO)CC3)cc(-c3ccc(C)o3)nc2cc1OCCCN1CCCC1 (centres undefined) | 0.022 | 0.159 | 0.109 | 0.034 | 0.055 | 0.531 | > 10 | > 10 | 26.1 | 4.58 |  |  |
| COc1cc2nc(-c3ccc(C)o3)cc(NCC3CCC(C(=O)NO)CC3)c2cc1OC (centres undefined) | 0.038 | 0.274 | 0.206 | 0.041 | > 10 | 2.85 | 5.83 | 5.75 | 9.6 | 5.02 | 3.93 |  |
